RGS4 block: human RGS4 inhibition; P49798; HEK293 M3R/RGS4 inducible, Fluo-4 calcium flux; hits give high values; triggered by carbachol at its EC20; B-score at 10 µM; actives 0.45% (n = 310,000);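 active = B-score, a plate-corrected calcium signal, over three deviations above library mean, with baseline fluorescence within five deviations of library mean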;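 also: RGS4 expression induced by doxycycline in cells with stable M3 receptor; B-score is computed from the integrated fluorescence ratio over baseline after carbachol; higher B-score means a larger calcium signal and so more RGS4 inhibition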
KCC2 mod: modulators of human KCC2 chloride dependent transport | KCC2 cells, thallium flux FluoZin-2 fluorescence | B-score of Tl+ flux slope (higher = more flux/activation; lower = inhibition) at 10 µM | actives 2.2% (n = 190,000) | AID 1456;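 active = thallium flux slope and its plate-corrected score both differing from the plate sample mean at a set confidence after two filtering rounds, in either direction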;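 also: slope of fluorescence scaled to starting intensity during 10 to 20 s after thallium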
Target sequence (Q9H2X9 whole entry, looked up): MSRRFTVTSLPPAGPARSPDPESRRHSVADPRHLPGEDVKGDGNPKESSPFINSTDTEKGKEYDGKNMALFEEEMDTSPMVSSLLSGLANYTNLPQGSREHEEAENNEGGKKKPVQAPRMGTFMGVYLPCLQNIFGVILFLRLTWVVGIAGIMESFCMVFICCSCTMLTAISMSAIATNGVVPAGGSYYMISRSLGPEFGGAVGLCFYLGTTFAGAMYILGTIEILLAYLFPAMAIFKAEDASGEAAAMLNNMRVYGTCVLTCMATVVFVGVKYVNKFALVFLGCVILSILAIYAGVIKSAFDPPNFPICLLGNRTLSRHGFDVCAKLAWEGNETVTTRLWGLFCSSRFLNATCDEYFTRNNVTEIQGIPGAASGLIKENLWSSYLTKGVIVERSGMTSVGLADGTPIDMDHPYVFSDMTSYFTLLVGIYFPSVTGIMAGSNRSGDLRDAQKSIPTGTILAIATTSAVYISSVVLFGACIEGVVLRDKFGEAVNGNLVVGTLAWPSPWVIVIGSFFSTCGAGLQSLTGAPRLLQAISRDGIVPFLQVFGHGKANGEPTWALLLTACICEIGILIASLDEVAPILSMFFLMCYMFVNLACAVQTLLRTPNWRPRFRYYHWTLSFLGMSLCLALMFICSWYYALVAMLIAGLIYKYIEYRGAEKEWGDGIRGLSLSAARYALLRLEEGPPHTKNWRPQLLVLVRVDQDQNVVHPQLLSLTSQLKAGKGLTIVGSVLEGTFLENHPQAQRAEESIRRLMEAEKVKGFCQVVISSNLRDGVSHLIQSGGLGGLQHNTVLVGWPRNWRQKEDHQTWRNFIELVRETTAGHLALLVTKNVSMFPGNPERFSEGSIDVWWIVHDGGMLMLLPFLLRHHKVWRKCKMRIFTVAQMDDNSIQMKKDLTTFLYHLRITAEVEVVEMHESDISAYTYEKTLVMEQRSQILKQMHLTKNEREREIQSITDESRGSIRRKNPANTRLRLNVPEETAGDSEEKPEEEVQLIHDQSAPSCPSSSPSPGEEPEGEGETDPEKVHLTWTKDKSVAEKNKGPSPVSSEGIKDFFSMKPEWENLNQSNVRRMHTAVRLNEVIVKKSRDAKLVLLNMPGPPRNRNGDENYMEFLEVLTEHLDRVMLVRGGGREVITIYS
MrgX1 ag: human MrgX1 receptor agonism, primary screen; AID 588627; B-score at 10 µM; actives 0.44% (n = 310,000); MrgX1-HEK293 cells, Fluo-4 calcium fluorescence, agonist mode; hits give high values; Q96LB2;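 active = calcium response B-score plate-corrected fluorescence ratio at least 3 library SD, with starting fluorescence B-score inside 5 SD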
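System: HEK293 cells stably expressing human MrgX1 receptor; Dosing: test compound in the initial addition of three; Schedule: overnight plating, then 30 min 37 °C plus 30 min room-temperature dye loading; Detection: kinetic calcium dye fluorescence, Fluo-4 NW; Controls: per-plate positive and negative controls for Z′ factor.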
MrgX1 PAM: allosterically activates human MrgX1 receptor signaling; AID 588675; MrgX1-HEK293, Fluo-4 calcium flux, FDSS; hits give high values; B-score at 10 µM; actives 0.63% (n = 310,000);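 active = plate-corrected calcium response at least 3 library SD above typical, normal starting fluorescence, not activating the receptor alone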;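 also: compound read alongside a low EC10 to EC30 dose of BAM8-22 agonist; peak minus trough fluorescence over baseline measured at the second addition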
MrgX1 antag: blocks BAM8-22 activation of human MrgX1 receptor | Q96LB2 | MRGX1-HEK293 calcium flux, Fluo-4, BAM8-22 antagonism; hits give low values | B-score at 10 µM | actives 1.3% (n = 310,000) | AID 588676;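 active = calcium-response B-score plate-corrected more than 3 library SD below zero, starting fluorescence within 5 deviations, no agonist response on first addition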;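 also: peak minus trough fluorescence over baseline after final BAM8-22 challenge near maximal dose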
RGS4 pot: RGS4 potentiation or activation; HEK293 M3R/inducible RGS4, carbachol calcium flux Fluo4; hits give low values; B-score at 10 µM; actives 0.92% (n = 310,000); AID 463111;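 active = B-score of the integrated calcium signal more than 4 SD below the library mean, with starting fluorescence not abnormally high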;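 also: negative B-score means reduced calcium response which marks RGS4 activation or potentiation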
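test system = HEK293 cells with stable M3R and inducible RGS4 | schedule = recording 10 s baseline at 1 Hz, 100 s post-agonist | technique = Fluo4-AM (2 µM) calcium-flux fluorescence, kinetic read | measure = Agonist-evoked peak-minus-minimum fluorescence over baseline, integrated ratio, B score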
KCC2 sec1: KCC2 (human) modulation, secondary assay | shares compounds with KCC2 mod | HEK293-KCC2, thallium flux, FluoZin2 fluorescence; hits give high values | normalised thallium flux (F/F0 slope) at 10 µM | actives 15% (n = 3,700);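 active = thallium flux slope above the same plate's solvent-only control mean plus 3 SD; inconclusive = the two replicate wells disagree; inactive = no significant difference from solvent-only control wells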
KCC2 bumet counter: bumetanide-insensitive thallium flux in KCC2 cells with ouabain, counter-screen; shares compounds with KCC2 mod; HEK293-KCC2 + bumetanide/ouabain, thallium flux FluoZin2; hits give high values; normalized thallium flux at 10 µM; actives 49% (n = 3,700); AID 1714;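 active = thallium entry rate above the same plate's blocked-transporter control wells by more than 3 SD; inconclusive = the two repeat wells disagree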;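 also: raw slope of fluorescence over initial fluorescence between 10 and 20 s after thallium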
KCC2 secondary2: confirmation of human KCC2 transport modulators; shares compounds with KCC2 mod; HEK293-KCC2, thallium flux FluoZin2 fluorescence; actives lie on both sides; F/F0 rise rate, 10–20 s post-thallium; normalized thallium flux at 10 µM; actives 23% (n = 3,700);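 active = thallium flux slope more than 3 SD above or below the plate's solvent-only control mean, mostly below; inconclusive = the two repeat wells disagreed; inactive = no significant shift from solvent-only controls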;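 also: raw slope with 0.1% DMSO as baseline and bumetanide as block control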
HEK293 Tl flux: acts in parental HEK cells, KCC2 counter-screen. shares compounds with KCC2 mod. HEK293 parental cells, thallium flux FluoZin2, ouabain; baseline-ratio fluorescence slope, 10–20 s after thallium. thallium flux rate (normalised fluorescence) at 10 µM. actives 46% (n = 3,700);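 active = thallium flux rate significantly above the same plate's solvent-only control wells, beyond their mean plus 3 SD; inconclusive = the two replicate wells gave conflicting results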
KCC2 retest ouab: confirmation of human KCC2 modulators with ouabain | raw Tl+ flux slope (below DMSO = inhibition, above = activation) at 10 µM | shares compounds with KCC2 mod | actives 48% (n = 3,700) | HEK293-KCC2, thallium flux FluoZin2 fluorescence; bidirectional: low = inhibitor, high = activator | AID 1717;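 active = thallium flux slope beyond 3 SD from same-plate DMSO control mean in most replicates, usually higher, sometimes lower; inconclusive = repeat tests gave conflicting results; inactive = no significant difference from controls in most replicates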;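 also: slope of initial-normalized fluorescence between seconds 10 and 20 after thallium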
HEK293 Tl flux2: counter-screen for KCC2 modulators: effect in parental HEK293 cells. thallium flux FluoZin-2 fluorescence slope. thallium flux slope at 10 µM. actives 33% (n = 3,700). shares compounds with KCC2 mod;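 active = thallium flux slope above the same plate's solvent-control mean plus 3 SD in both duplicate wells; inconclusive = duplicate wells that disagreed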;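 also: run without ouabain in cells lacking the KCC2 cotransporter; slope of fluorescence scaled to its starting value between 10 and 20 s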
An asterisk follows results filed as active; i = inactive; ? = inconclusive; nt = no result shown. In the library only some 4.7% were active in any assay of this set; here they are far more common.

SMILES	RGS4 block	KCC2 mod	MrgX1 ag	MrgX1 PAM	MrgX1 antag	RGS4 pot	KCC2 sec1	KCC2 bumet counter	KCC2 secondary2	HEK293 Tl flux	KCC2 retest ouab	HEK293 Tl flux2
CC(=O)Nc1nc2c(C)c(Cl)ccc2s1	i	-0.32	i	i	i	i	nt	nt	nt	nt	nt	nt
CCCc1nnc(SCC(=O)N2CCOCC2)n1CCCOC	i	8*	i	i	i	i	0.0065	0.005	0.03	0.0076	0.018	0.01
COC(=O)CNC(=S)NC(=O)c1ccc(C(C)(C)C)cc1	i	6.3*	i	i	i	i	0.0054	0.015*	0.032	0.011*	?	?
O=C(NCC(c1ccc(F)cc1)N1CCOCC1)c1ccco1 (configuration not stated)	i	nt	i	i	i	i	nt	nt	nt	nt	nt	nt
S=C(Nc1ccccn1)NC1CCCCC1	i	3.5*	i	i	i	i	0.0071	0.0063*	0.033	0.0085	0.021	0.011
COc1ccc(N2CCN(C(C)C(=O)N3CCCC3)CC2)cc1 (configuration not stated)	i	1.1	i	i	i	i	nt	nt	nt	nt	nt	nt
CCOC(=O)c1sc(-c2cccc(C(F)(F)F)c2)nc1O	i	8.1*	i	i	i	i	0.0071	0.015*	0.03	0.012*	?	0.014*
CCN(CC)N=Nc1ccc(S(=O)(=O)N2CCSC2C(=O)O)cc1 (configuration not stated)	i	-0.41	i	i	i	i	nt	nt	nt	nt	nt	nt
CC(=O)CSc1nc2c(c(=O)[nH]c(=O)n2C)n1CCCc1ccccc1	i	nt	i	i	i	i	nt	nt	nt	nt	nt	nt
Cc1ccc(-n2nc3c(c2NC(=O)c2ccccc2)CS(=O)(=O)C3)cc1C	i	nt	i	i	i	i	nt	nt	nt	nt	nt	nt
Cc1c(Cc2ccccc2)c(=O)oc2cc(OCC(=O)N3CCC(C(=O)O)CC3)ccc12	i	nt	i	i	i	i	nt	nt	nt	nt	nt	nt
Cc1cc(C)c(S(=O)(=O)/N=C2/C=C(SCC(=O)O)C(=O)c3ccccc32)cc1C	nt	-4.2*	nt	nt	nt	nt	0.0061	0.007*	?	0.0072	0.018	0.011
CC1CCN(S(=O)(=O)c2ccc(NC(=O)C3CSC4(C)CCC(=O)N34)cc2)CC1 (configuration not stated)	i	nt	i	i	i	i	nt	nt	nt	nt	nt	nt
CCC(C)(C)n1nnnc1C(c1ccc2ncccc2c1)N1CCN(c2nc3ccccc3s2)CC1 (configuration not stated)	i	nt	i	i	i	i	0.0085	0.0062	0.031	0.007	0.016*	0.011
COc1ccc(N2CC(C(=O)Nc3nc4ccc(F)cc4s3)CC2=O)c(OC)c1 (configuration not stated)	i	nt	i	i	i	i	nt	nt	nt	nt	nt	nt
N#Cc1nc(Cc2cccc3ccccc23)oc1NCc1ccco1	i	nt	i	i	i	i	?	0.0049	?	?	0.014*	0.011
O=C(COc1ccc([N+](=O)[O-])cc1)Nc1ccccc1C(=O)NC1CC1	i	nt	i	i	i	i	nt	nt	nt	nt	nt	nt
COCCNc1oc(-c2ccc(F)cc2)nc1C#N	i	-0.12	i	i	i	i	nt	nt	nt	nt	nt	nt
COC(=O)c1cnn(-c2ccc(F)cc2F)c1/C=N/NC(=S)NC(C)(C)C	i	7.8*	i	i	i	i	0.011	0.051*	0.031	0.017*	0.031	?
Nc1c(Cl)cc(-c2cn(CCC(=O)O)c(-c3ccncc3)n2)cc1Cl	nt	nt	i	i	i	nt	nt	nt	nt	nt	nt	nt
Cc1ccc(N=Cc2c(C)[nH]n(-c3ccccc3)c2=O)nc1	i	13*	i	i	i	i	0.011	0.02*	0.032	0.024*	0.026*	0.012
COCCn1c(-c2ccccc2Cl)nc2c(c(=O)c3ccccc3n2C)c1=O	i	-4.8*	i	i	i	i	?	0.0047	0.021*	0.0058*	0.01*	0.0089
Oc1ccc(N=Nc2ccc3c(c2)OCCO3)c2cccnc12	i	24*	i	i	i	i	0.011	0.037*	0.033	0.061*	0.039*	0.014*
CC(=O)Nc1ccc(SC[C@H](CC(C)C)N2CCN(CCc3ccccc3)CCC2=O)cc1	i	-3.8*	i	i	i	i	0.0096	0.0057	0.033	0.0069	0.019	0.011
Cc1[nH]c(=S)sc1Cc1ccc(F)cc1	i	40*	i	i	i	i	0.0056	0.12*	0.084*	0.089*	0.1*	0.067*
SMILES	RGS4 block	KCC2 mod	MrgX1 ag	MrgX1 PAM	MrgX1 antag	RGS4 pot	KCC2 sec1	KCC2 bumet counter	KCC2 secondary2	HEK293 Tl flux	KCC2 retest ouab	HEK293 Tl flux2
Cc1noc(C)c1S(=O)(=O)N1CCC(C(=O)N2CCN(C3CCCC3)CC2)CC1	i	nt	i	i	i	i	nt	nt	nt	nt	nt	nt
Oc1ccc(Cl)cc1C1=NNC(c2cccs2)C1 (configuration not stated)	i	68*	i	i	-5.6*	i	0.01	0.098*	?	0.061*	0.077*	0.023*
COc1ccc(/C=N/NC(=O)c2nn(C)cc2Br)cc1CSCc1ccco1	i	nt	i	i	i	i	nt	nt	nt	nt	nt	nt
COCCCNC(=O)c1ccccc1-c1cc(C)no1	i	0.71	i	i	i	i	nt	nt	nt	nt	nt	nt
CCC(Cc1ccccc1)n1c(=S)[nH]c2ccccc2c1=O (configuration not stated)	i	50*	i	i	i	i	0.019*	0.15*	0.035	0.059*	0.088*	0.017*
Cc1ccc(-c2csc3ncnc(SCC(N)=O)c23)cc1	i	7.9*	i	i	i	i	0.018*	0.06*	0.038	?	0.05*	?

Screening results as filed in PubChem.
